The target of data set [1] is T1, P450 2B4 H172A (Oryctolagus cuniculus, UniProt P00178, H172A).
T1 sequence (P00178 with tags, fused parts or gaps H172A limits assumed): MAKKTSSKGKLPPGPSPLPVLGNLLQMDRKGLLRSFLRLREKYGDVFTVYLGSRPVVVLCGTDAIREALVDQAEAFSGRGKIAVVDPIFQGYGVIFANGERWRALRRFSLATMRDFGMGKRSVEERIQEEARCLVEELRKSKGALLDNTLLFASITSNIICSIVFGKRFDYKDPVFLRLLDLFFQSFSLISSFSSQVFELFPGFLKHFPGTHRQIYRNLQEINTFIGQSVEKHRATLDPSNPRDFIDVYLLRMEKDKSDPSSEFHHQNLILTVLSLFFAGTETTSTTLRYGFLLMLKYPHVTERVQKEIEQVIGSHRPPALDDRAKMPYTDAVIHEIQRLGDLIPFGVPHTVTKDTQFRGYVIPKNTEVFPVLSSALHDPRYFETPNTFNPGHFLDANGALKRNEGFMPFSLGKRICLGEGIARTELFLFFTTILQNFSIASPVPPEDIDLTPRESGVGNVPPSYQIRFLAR
It counts as biochemical, rabbit (Oryctolagus cuniculus).

Data set [2] concerns the target T2, P450 2B4 H172Q (Oryctolagus cuniculus, UniProt P00178, H172Q).
T2 sequence (P00178 with tags, fused parts or gaps H172Q limits assumed): T1 sequence (P00178 with tags, fused parts or gaps H172A limits assumed) with A153Q
It counts as biochemical, rabbit (Oryctolagus cuniculus).

The test system of the next data set is P450 2B4 mutants. It is filed as biochemical, rabbit (Oryctolagus cuniculus). As to conditions: each mutant except the inactive H172F.
For data set [3], the target named is T3, P450 2B4 H172F (Oryctolagus cuniculus, UniProt P00178, H172F).
T3 sequence (P00178 with tags, fused parts or gaps H172F limits assumed): T1 sequence (P00178 with tags, fused parts or gaps H172A limits assumed) with A153F

Data set [4] deals with T3, P450 2B4 H172F. The source holds these as a separate data set.
In another data set the target is T4, P450 2B4 wild type (Oryctolagus cuniculus, UniProt P00178).
T4 sequence (P00178 with tags, fused parts or gaps limits assumed): T1 sequence (P00178 with tags, fused parts or gaps H172A limits assumed) with A153H
In words: Inhibition of 7-EFC O-deethylation by imidazole inhibitors. It counts as biochemical, rabbit (Oryctolagus cuniculus).

Data set [5] deals with T1, P450 2B4 H172A. Described as above. It is filed as biochemical, rabbit (Oryctolagus cuniculus).
For data set [6], the target named is T2, P450 2B4 H172Q. Described as above. It is filed as biochemical, rabbit (Oryctolagus cuniculus).
The next data set has as its target T5, P450 2B4 L437A (Oryctolagus cuniculus, UniProt P00178, L437A).
T5 sequence (P00178 with tags, fused parts or gaps L437A limits assumed): T1 sequence (P00178 with tags, fused parts or gaps H172A limits assumed) with A153H, L418A
Described as above. It is filed as biochemical, rabbit (Oryctolagus cuniculus). As to conditions: rabbit, pH 7.4, probe 7-EFC (50 μM), O-deethylation.

In data set [7] the target is T6, P450 2B4 E474D (Oryctolagus cuniculus, UniProt P00178, E474D).
T6 sequence (P00178 with tags, fused parts or gaps E474D limits assumed): T1 sequence (P00178 with tags, fused parts or gaps H172A limits assumed) with A153H, E455D
The description is as above. It counts as biochemical, rabbit (Oryctolagus cuniculus).

Another data set concerns the target T7, P450 2B4 E474Q (Oryctolagus cuniculus, UniProt P00178, E474Q).
T7 sequence (P00178 with tags, fused parts or gaps E474Q limits assumed): T1 sequence (P00178 with tags, fused parts or gaps H172A limits assumed) with A153H, E455Q
The description is as above. It is filed as biochemical, rabbit (Oryctolagus cuniculus).

Data set [8] has as its target T3, P450 2B4 H172F. In words: Spectral binding titration of imidazole ligands. As to conditions: 2B4 H172F versus wild type. Further details: species or system rabbit (Oryctolagus cuniculus). The method in brief: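 Protein was the His-tagged 2B4dH construct (single mutants or wild type), expressed in TOPP3 cells and Ni-NTA purified. Spectra 350–700 nm recorded after serial 5 μl additions of 100 μM 4-CPI or bifonazole. Ks came from a tight-binding equation fit, and the 4-CPI/bifonazole Ks ratio was calculated.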

Data set [9] has as its target T6, P450 2B4 E474D. It is filed as biochemical, rabbit (Oryctolagus cuniculus).

Consider 3 compounds from publication PMC3911823 (The FEBS journal, 2011).

Positions count from the first letter of the chain named.

Regarding `COc1ccc2c(C(F)(F)F)cc(=O)oc2c1` [7-MFC, 7-methoxy-4-(trifluoromethyl)coumarin], the “decrease (change) in kcat versus wild type” value on P450 2B4 H172A [1] and at P450 2B4 H172Q [2] was ~ 2 fold each time. Besides, in the data set with P450 2B4 mutants, the “change in KM versus wild type” value was < 2 fold. Besides, at P450 2B4 H172F [3], the “substrate turnover (activity)” value was “inactive”. Also, the kcat on P450 2B4 H172F [4] was found to be 0 s⁻¹.

`c1ccc(-c2ccc(C(c3ccccc3)n3ccnc3)cc2)cc1` (stereo not drawn) [Bifonazole, bifonazole]: the IC50 on P450 2B4 wild type came to 0.9 µM; against P450 2B4 H172A [5], 0.58 µM; against P450 2B4 H172Q [6], 0.76 µM; against P450 2B4 E474D [7] it was 0.62 µM; on P450 2B4 E474Q, 0.81 µM. This compound also registered an IC50 at 10 min at P450 2B4 L437A of 0.05 µM. At P450 2B4 H172F [8], the “Ks (spectral dissociation constant) higher than wild type 2B4” value is ~ 20 times.

For the compound `CCOc1ccc2c(C(F)(F)F)cc(=O)oc2c1` [7-EFC, 7-ethoxy-4-(trifluoromethyl)coumarin], the “decrease (change) in kcat versus wild type” value on P450 2B4 E474D [9] is > 20 fold. On P450 2B4 H172F [3], the “substrate turnover (activity)” value is “inactive”. Besides, on P450 2B4 H172F [4], the kcat turned out to be 0 s⁻¹.

The kcat is the number of substrate molecules converted per active site and unit of time at saturation. One may read the IC50 as the point on the concentration scale where inhibition reaches its midpoint.
